# Sampled rows, rich in hits. Any-hit rate of the full collection: about 4.7%.
# VIM-2 inh – blocks Pseudomonas aeruginosa VIM-2 metallo-beta-lactamase; purified VIM-2, nitrocefin hydrolysis, epi-absorbance fluorescence; inhibition, % at 5.6 µM; 290,000 tested, 0.89% active;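 active = inhibition above the mean of all tested compounds plus 3 SD, cutoff set per screening run, cut at about 7.5% in these data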;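 also: red hydrolysis product quenches plate fluorescence so inhibitors raise well fluorescence; 0% = enzyme with DMSO and 100% = DMSO without enzyme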
# 697 NFkB inh – lowers PMA/ionomycin-induced NF-kB signal in 697 B cells. inhibition, % at 4 µM. 330,000 tested, 0.33% active. 697 B-cell NF-kB luciferase reporter, 16 h; in the data active = inhibition above about 35%
# Jurkat NFkB inh – inhibitors of the PMA/ionomycin-induced NF-kB reporter in Jurkat cells; PMA/ionomycin-induced NF-kB luciferase reporter, luminescence; inhibition, % at 4 µM; 330,000 tested, 0.53% active; in the data active = inhibition above about 50%
# Mdm2 MdmX PPI – human Mdm2/MdmX binding inhibition; O15151+Q00987; SaOS-2 split-luciferase Mdm2/MdmX complementation, luminescence; inhibition, % at 8 µM; 330,000 tested, 3% active; AID 485346;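 active = inhibition of at least 50% at 8 µM in the primary screen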
# Target sequence (O15151 whole entry, looked up): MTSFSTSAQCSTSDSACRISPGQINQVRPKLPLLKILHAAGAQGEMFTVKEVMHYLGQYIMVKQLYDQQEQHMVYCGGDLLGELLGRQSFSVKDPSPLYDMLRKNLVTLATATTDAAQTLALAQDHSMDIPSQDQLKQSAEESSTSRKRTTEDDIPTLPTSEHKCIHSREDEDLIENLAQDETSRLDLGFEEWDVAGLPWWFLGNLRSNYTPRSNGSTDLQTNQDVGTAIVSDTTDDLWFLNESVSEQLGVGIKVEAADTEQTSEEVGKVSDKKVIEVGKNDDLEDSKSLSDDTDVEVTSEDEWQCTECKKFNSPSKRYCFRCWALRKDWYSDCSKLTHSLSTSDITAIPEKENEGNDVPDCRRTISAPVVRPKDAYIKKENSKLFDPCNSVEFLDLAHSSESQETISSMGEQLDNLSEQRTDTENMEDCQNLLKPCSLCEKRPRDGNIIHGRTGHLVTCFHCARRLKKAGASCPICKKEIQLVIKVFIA
# Target sequence (Q00987 whole entry, looked up): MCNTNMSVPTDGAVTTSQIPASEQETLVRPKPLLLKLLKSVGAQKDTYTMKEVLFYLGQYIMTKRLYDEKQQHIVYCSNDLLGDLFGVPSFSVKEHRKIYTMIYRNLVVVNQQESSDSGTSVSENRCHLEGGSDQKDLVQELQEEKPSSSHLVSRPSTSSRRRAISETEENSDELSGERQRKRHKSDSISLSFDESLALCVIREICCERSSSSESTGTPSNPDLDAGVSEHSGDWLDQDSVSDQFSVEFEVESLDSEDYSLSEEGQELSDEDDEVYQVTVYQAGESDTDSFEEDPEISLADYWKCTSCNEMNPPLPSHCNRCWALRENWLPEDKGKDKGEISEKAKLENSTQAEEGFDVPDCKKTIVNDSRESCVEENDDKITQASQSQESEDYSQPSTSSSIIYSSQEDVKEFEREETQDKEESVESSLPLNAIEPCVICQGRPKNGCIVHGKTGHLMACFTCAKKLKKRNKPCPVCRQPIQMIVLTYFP
# IMP-1 inhibitor – inhibitors of Pseudomonas aeruginosa IMP-1 metallo-beta-lactamase. purified IMP-1, nitrocefin hydrolysis, epi-absorbance fluorescence. inhibition, % at 5.6 µM. 290,000 tested, 0.45% active. AID 1556;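 active = inhibition above the mean plus 3 SD of all compounds in the same screening run, cut at about 4.5% in these data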;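 also: 0% = IMP-1 with DMSO and 100% = DMSO wells lacking enzyme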
#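 Material – recombinant IMP-1 enzyme, purified · Amount – IMP-1 0.2 nM before substrate addition · Medium – HEPES buffer pH 7.1 with ZnSO4 and Brij 35 · Timing – 25 °C, 15 min preincubation, 25 min reaction · Measured by – plate fluorescence quenching by hydrolysis product, ex 480/em 530 nm · Read-out – percent enzyme inhibition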
# aSyn UTR inh – MLPCN primary screen, SNCA 5' untranslated region | alpha-synuclein 5'UTR reporter, inhibitor activity | 300,000 tested, 0.82% active | inhibition, % (tested at 7.5 µM); in the data active = inhibition above about 60%; inconclusive = no clear call, values can overlap the other calls;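 also: H4 neuroglioblastoma cells stably carrying SNCA 5'UTR luciferase fusion; 0% = DMSO wells and 100% = positive control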
# Mdm2 MdmX conf – confirmation of human Mdm2/MdmX interaction inhibitors. shares compounds with Mdm2 MdmX PPI. inhibition, % at 8 µM. AID 489028. Mdm2-MdmX binding, luminescent assay. 10,000 tested, 55% active; in the data active = inhibition above about 40%
# Full FLuc ctr – counter-screen for Mdm2/MdmX inhibitors: full-length luciferase. shares compounds with Mdm2 MdmX PPI. SaOS-2 full-length luciferase counterscreen, luminescence. inhibition, % at 8 µM. 6,200 tested, 77% active;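 active = mean inhibition at 8 µM reaching about 37%, which flags the compound as non-specific, limit read from the data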;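 also: p53-null SaOS-2 cells with luciferase driven by a doxycycline-inducible promoter; compound on cells about two nights before reading with doxycycline added after day one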
# Starred values were filed as active, the others as inactive; u = inconclusive; x = no result shown.
SMILES,VIM-2 inh,697 NFkB inh,Jurkat NFkB inh,Mdm2 MdmX PPI,IMP-1 inhibitor,aSyn UTR inh,Mdm2 MdmX conf,Full FLuc ctr
Nc1ccc(C23CC4CC(CC(CO)(C4)C2)C3)cc1,0.3,-30.5,-10.7,10.1,0.9,-9.5,x,x
CCN(CC)CCOC(=O)c1ccc(NC(=O)c2cn(-c3ccccc3)nc2-c2cccs2)cc1,-3.3,-41.8,-12.0,50.4*,-2.9,x,38.9,101.0*
Cn1c(=O)n(C)c2cc(NC(=O)COc3ccc(F)cc3)ccc21,-0.8,14.5,-4.9,-4.6,-0.9,-18.1,x,x
CCCNS(=O)(=O)c1cccc(C(=O)OCc2cc(=O)oc3cc(OC)ccc23)c1,-3.9,-23.1,43.7,69.7*,-2.4,-96.6,56.2*,66.0*
CCCCCCCNC(=O)C1(CC2CC(c3cccc(Br)c3)=NO2)CCNCC1 (configuration not stated),0.5,-21.7,16.5,100.3*,0.9,-8.8,85.1*,60.1*
Clc1ccc2[nH]c(-c3ccccc3)cc2c1,-0.8,-169.6,-102.4,-65.9,-1.3,x,x,x
O=C(O)C(c1ccccc1)N1C(=O)/C(=C/c2cccs2)SC1=S (configuration not stated),6.6,3.2,4.3,4.4,1.3,3.3,x,x
Cc1[nH]c2ccccc2c1CCC(N)=O,-0.7,-2.0,-9.2,-20.9,0.4,31.4,x,x
COc1ccccc1CNC(=O)CN(C)Cc1ccc(SC)cc1,-3.9,-21.2,33.4,4.5,-0.9,9.5,x,x
COc1ccc2ccccc2c1CNCCN1CCOCC1,-3.9,2.6,-4.4,8.0,-5.6,6.8,x,x
CCc1noc(C)c1C(=O)OCC(=O)NC(=O)c1ccccc1OC,-3.3,-22.3,12.3,0.8,-2.0,13.5,x,x
COc1ccc(-c2c(C#Cc3ccc(N(C)C)cc3)c3ccccc3n2C)cc1,x,-84.8,-1.0,52.5*,x,x,9.3,x
CCc1ccc(N2CC(C(=O)N/N=C/c3cc([N+](=O)[O-])ccc3O)CC2=O)cc1 (configuration not stated),1.8,0.0,5.0,39.8,-0.8,11.5,x,x
Cc1c(C=O)c(C=O)c(C)n1Cc1ccccc1,0.4,24.1,19.3,85.9*,-0.5,-8.8,86.2*,30.8
O=C1c2cccc3c2[C@H](CCC3)CN1[C@@H]1CN2CCC1CC2,x,6.7,-10.2,23.1,x,37.0,x,x
O=C(CNS(=O)(=O)c1ccc(Cl)cc1)N1CCN(c2ccc(F)cc2)CC1,x,-11.6,-4.4,-13.0,x,x,x,x
COc1ccccc1/C=N\Nc1cn[nH]c(=O)c1Cl,-3.9,14.2,-1.7,28.2,-2.2,14.6,x,x
O=C(CCCN1C(=O)/C(=C\c2cccs2)SC1=S)Nc1ccccn1,-0.4,7.1,0.9,70.4*,-2.0,-20.0,63.7*,38.2*
COc1ccc(C2C(C(=O)c3ccccc3)=C(C)Nc3nc4ccccc4n32)cc1OC (configuration not stated),-2.6,-8.3,-4.4,16.8,0.2,-29.5,x,x
COc1ccc(-c2cc(C(F)(F)F)nc(SCCC(=O)N3CCCC3)n2)cc1,-0.7,0.0,-14.6,-4.8,-0.5,30.2,x,x
COc1cccc(-c2noc(-c3cccnc3)n2)c1,-3.6,-154.7,-89.5,-144.6,-3.2,-152.5,x,x
COc1ccc(CSCC(=O)N/N=C/c2ccccc2O)cc1,-3.7,-1.7,2.2,57.4*,-2.2,14.5,35.6,64.8*
CC1CC(C)CN(C(=O)C2CCN(S(=O)(=O)c3ccc4c(c3)CC(C)N4C(=O)C3CC3)CC2)C1 (configuration not stated),-2.1,5.9,13.1,29.2,-4.1,15.5,x,x
O=C(CCl)N(c1ccccc1)C1CCCCC1,-1.1,-8.9,1.3,93.7*,-2.6,110.0*,99.8*,52.2*
CCCn1c2ccccc2c2cnn(CC(=O)NC3CCCC(C)C3C)c(=O)c21 (configuration not stated),-1.4,2.0,3.2,88.9*,0.8,-14.9,-2.4,x
SMILES,VIM-2 inh,697 NFkB inh,Jurkat NFkB inh,Mdm2 MdmX PPI,IMP-1 inhibitor,aSyn UTR inh,Mdm2 MdmX conf,Full FLuc ctr
Cc1ccc(-c2cc(=O)c3cc(F)ccc3[nH]2)cc1,-2.3,-22.8,-7.6,-2.7,-3.1,-40.7,x,x
COc1ccc(C(=O)c2ccc3oc(-c4ccc(OC)cc4)c(-c4ccc(O)cc4)c3c2)cc1,x,9.7,9.7,66.0*,x,x,13.7,x
N/C(=N\OC(=O)N1CCOCC1)c1ccc(Cl)cc1,-0.5,-20.5,-19.6,91.9*,-2.4,-29.3,60.6*,147.5*
COc1ccc2nc(NC(=O)c3ccc(F)cc3)sc2c1,0.3,-163.6,-108.8,11.3,-3.4,-155.6,x,x
O=C(CNC(=O)c1ccccc1O)N/N=C/c1cc(Br)ccc1OC(=O)/C=C/c1ccco1,-3.6,0.2,3.8,51.5*,-3.6,68.1*,70.2*,41.1*
N#Cc1c2ccc([N+](=O)[O-])cc2[n+]([O-])n1-c1ccccc1,x,-134.8,29.0,77.3*,x,x,35.5,x
COc1cc(OC)c(C(=O)NC2CCCc3ccccc32)cc1OC (configuration not stated),-3.7,2.2,4.6,12.5,-1.8,27.9,x,x
CC(=O)Nc1ccc(S(=O)(=O)Nc2cccc(-c3cn4cccnc4n3)c2)cc1,-2.3,-8.2,7.8,-9.6,-3.0,6.2,x,x
Cc1ccc(N(C(=O)Cc2c[nH]c3ccccc23)C(C(=O)NC2CCCCC2)c2ccco2)cc1 (configuration not stated),-0.2,9.7,-5.1,54.9*,0.2,13.4,40.1*,85.7*
Cc1cc(/C=N/NC(=O)c2cccc([N+](=O)[O-])c2)c(C)n1-c1ccc(Cl)cc1Cl,-2.3,-7.1,16.4,50.4*,-1.6,35.5,35.4,x
CCc1ccc(C(=O)N/N=C/c2ccncc2)s1,-1.9,-15.4,-5.9,24.7,-3.3,-34.2,x,x
COc1ccc([C@@H]2[C@@H]3C(=O)N(C(C)(C)C)C(=O)[C@@H]3[C@]3(Cc4ccc(Cl)cc4)C(=O)N(c4ccc(Br)cc4)C(=O)N23)cc1,1.9,20.4,8.8,74.5*,1.2,-7.1,91.0*,26.6
Cn1cc(/C=N/NC(=O)c2cccc([N+](=O)[O-])c2)c2ccccc21,-5.3,-4.9,-4.3,61.0*,-3.7,-6.8,-8.5,x
O=C(COc1ccc([N+](=O)[O-])cc1)Nc1ccccc1C(=O)NC1CC1,x,23.2,4.9,15.3,x,8.8,x,x
CCCCCc1cc(=O)oc2c(C(CCN3CCCC3)c3ccc(N(C)C)cc3)c(OC)cc(OC)c12 (configuration not stated),x,2.1,8.4,96.8*,x,20.2,39.2,53.1*

# Compound activity: PubChem, several laboratories
